Results published in ChEMBL document CHEMBL1759916, “Bicyclo[2.2.2]octyltriazole inhibitors of 11β-hydoxysteroid dehydrogenase type 1. Pharmacological agents for the treatment of metabolic syndrome” (Bioorg Med Chem Lett, 2011).

Experiments:
[1] = biological target: 11-beta-hydroxysteroid dehydrogenase 1 (Homo sapiens, UniProt P28845); experiment: Inhibition of human 11beta-HSD1 expressed in CHO-K1 cells assessed as conversion of [3H]-cortisone to [3H]-cortisol by scintillation proximity assay; assay type: cell-based
Sequence of 11-beta-hydroxysteroid dehydrogenase 1 (Homo sapiens, UniProt P28845) (P28845 whole entry): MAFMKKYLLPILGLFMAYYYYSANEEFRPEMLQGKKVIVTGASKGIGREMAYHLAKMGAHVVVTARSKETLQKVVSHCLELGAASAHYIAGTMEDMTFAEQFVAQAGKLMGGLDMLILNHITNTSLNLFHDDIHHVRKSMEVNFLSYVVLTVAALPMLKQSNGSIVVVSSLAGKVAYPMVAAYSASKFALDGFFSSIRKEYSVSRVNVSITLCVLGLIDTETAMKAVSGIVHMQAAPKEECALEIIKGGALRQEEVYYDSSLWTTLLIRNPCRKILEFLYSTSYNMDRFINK
Method in brief: (§1)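 Scintillation proximity assay (SPA). IC50 values are the average of two determinations.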

Mus musculus [2] = experiment: Inhibition of 11beta-HSD1 in ICR mouse assessed as inhibition of conversion of [3H]-cortisone to [3H]-cortisol at 10 mg/kg, po administered 16 hrs before [3H]-cortisone challenge; assay type: functional
Method in brief: (§2)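 Mouse pharmacodynamic model. Compound given 10 mg/kg PO, then 3H-cortisone by tail vein injection 1, 4 or 16 h after dosing. […] Plasma compound levels were measured after the PD studies.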

Mus musculus [3] = experiment: Inhibition of 11beta-HSD1 in ICR mouse assessed as inhibition of conversion of [3H]-cortisone to [3H]-cortisol at 10 mg/kg, po administered 4 hrs before [3H]-cortisone challenge; assay type: functional; method in brief: as §2
[4] = biological target: T1, 11-beta-hydroxysteroid dehydrogenase type 2 (Homo sapiens, UniProt P80365); experiment: Inhibition of human 11beta-HSD2 expressed in CHO-K1 cells assessed as conversion of [3H]-cortisol to [3H]-cortisone by scintillation proximity assay; assay type: cell-based
T1 sequence (P80365 whole entry): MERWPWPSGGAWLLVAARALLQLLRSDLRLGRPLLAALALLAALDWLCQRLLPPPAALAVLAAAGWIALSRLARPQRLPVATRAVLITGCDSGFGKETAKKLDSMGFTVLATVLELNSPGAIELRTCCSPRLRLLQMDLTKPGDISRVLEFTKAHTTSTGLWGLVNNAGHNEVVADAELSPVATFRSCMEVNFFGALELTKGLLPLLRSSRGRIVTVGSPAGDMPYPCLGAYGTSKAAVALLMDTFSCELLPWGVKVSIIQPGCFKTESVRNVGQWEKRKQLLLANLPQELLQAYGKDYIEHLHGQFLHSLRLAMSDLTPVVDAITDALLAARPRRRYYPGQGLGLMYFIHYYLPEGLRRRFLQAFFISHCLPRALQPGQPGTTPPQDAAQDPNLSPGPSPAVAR

[5] = biological target: 11-beta-hydroxysteroid dehydrogenase 1 (Mus musculus, UniProt P50172); experiment: Inhibition of mouse 11beta-HSD1 expressed in CHO-K1 cells assessed as conversion of [3H]-cortisone to [3H]-cortisol by scintillation proximity assay; assay type: cell-based
Sequence of 11-beta-hydroxysteroid dehydrogenase 1 (Mus musculus, UniProt P50172) (P50172 whole entry): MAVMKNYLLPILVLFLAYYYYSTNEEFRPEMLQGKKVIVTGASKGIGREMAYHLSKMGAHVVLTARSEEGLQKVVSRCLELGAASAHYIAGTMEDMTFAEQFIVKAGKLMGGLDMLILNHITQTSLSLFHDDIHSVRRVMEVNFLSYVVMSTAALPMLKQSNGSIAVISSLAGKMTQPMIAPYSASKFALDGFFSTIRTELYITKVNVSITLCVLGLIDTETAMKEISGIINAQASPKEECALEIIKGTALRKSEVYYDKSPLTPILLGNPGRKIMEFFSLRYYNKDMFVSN

[6] = biological target: T2, 11-beta-hydroxysteroid dehydrogenase type 2 (Mus musculus, UniProt P51661); experiment: Inhibition of mouse 11beta-HSD2 expressed in CHO-K1 cells assessed as conversion of [3H]-cortisol to [3H]-cortisone by scintillation proximity assay; assay type: cell-based; method in brief: as §1
T2 sequence (P51661 whole entry): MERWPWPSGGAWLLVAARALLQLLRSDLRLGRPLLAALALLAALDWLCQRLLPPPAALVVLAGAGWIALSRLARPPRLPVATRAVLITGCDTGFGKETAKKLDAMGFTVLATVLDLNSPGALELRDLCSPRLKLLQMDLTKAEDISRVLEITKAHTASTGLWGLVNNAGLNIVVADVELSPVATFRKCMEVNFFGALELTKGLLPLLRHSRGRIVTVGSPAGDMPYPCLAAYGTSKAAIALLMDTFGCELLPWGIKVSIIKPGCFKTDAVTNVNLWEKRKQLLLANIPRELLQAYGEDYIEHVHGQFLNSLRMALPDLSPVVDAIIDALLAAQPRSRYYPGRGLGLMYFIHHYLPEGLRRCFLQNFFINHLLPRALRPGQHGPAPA

Structure (SMILES) | IC50 [1] | inhibition in vivo at 10 mg/kg (Mus musculus [2]) | inhibition in vivo at 10 mg/kg (Mus musculus [3]) | IC50 [4] | IC50 [5] | IC50 [6]
CCS(=O)(=O)NCC12CCC(c3nnc(-c4ccccc4C(F)(F)F)n3C)(CC1)CC2 | 20 nM | 50% | 95% | > 4000 nM | 2.9 nM | > 4000 nM
CCS(=O)(=O)CC12CCC(c3nnc(-c4ccccc4C(F)(F)F)n3C)(CC1)CC2 |  | 80% | 94% |  | 4 nM | 
Cn1c(-c2ccccc2C(F)(F)F)nnc1C12CCC(CCS(=O)(=O)C(C)(C)C)(CC1)CC2 | 5.4 nM | 10% | 65% | > 4000 nM | 6.3 nM | > 4000 nM
Cn1c(-c2ccccc2C(F)(F)F)nnc1C12CCC(CNS(C)(=O)=O)(CC1)CC2 | 30 nM | 27% | 73% | > 4000 nM | 4 nM | > 4000 nM
Cn1c(-c2ccccc2C(F)(F)F)nnc1C12CCC(COc3ccc(S(C)(=O)=O)cc3)(CC1)CC2 | 1 nM | 28% | 79% | > 4000 nM | 2 nM | > 4000 nM
CCSCCC12CCC(c3nnc(-c4ccccc4C(F)(F)F)n3C)(CC1)CC2 | 3.3 nM | 72% | 79% | > 4000 nM | 3.9 nM | > 4000 nM
CCS(=O)(=O)CCC12CCC(c3nnc(-c4ccccc4Cl)n3C)(CC1)CC2 | 7.5 nM | 74% | 87% | > 4000 nM |  | > 4000 nM
CCCS(=O)(=O)NCC12CCC(c3nnc(-c4ccccc4C(F)(F)F)n3C)(CC1)CC2 | 8.1 nM | 7% | 93% | > 4000 nM | 1 nM | > 4000 nM
CCS(=O)(=O)CCC12CCC(c3nnc(-c4cccc(Cl)c4)n3C)(CC1)CC2 | 900 nM |  |  | > 4000 nM | 1100 nM | > 4000 nM
CCS(=O)(=O)CCC12CCC(c3nnc(-c4ccccc4F)n3C)(CC1)CC2 |  |  |  | > 4000 nM |  | > 4000 nM
CC(C)S(=O)(=O)CCC12CCC(c3nnc(-c4ccccc4C(F)(F)F)n3C)(CC1)CC2 | 4.1 nM | 59% | 88% | > 4000 nM | 3.6 nM | > 4000 nM
CC(F)CCCC12CCC(c3nnc(-c4ccccc4C(F)(F)F)n3C)(CC1)CC2 (stereo not drawn) | < 1 nM | 51% | 96% | 1300 nM | < 1 nM | > 4000 nM
Cn1c(-c2ccccc2C(F)(F)F)nnc1C12CCC(CCS(=O)(=O)C(F)(F)F)(CC1)CC2 | 6.1 nM | 78% | 81% | > 4000 nM | 2.2 nM | > 4000 nM
CCS(=O)(=O)CCCC12CCC(c3nnc(-c4ccccc4C(F)(F)F)n3C)(CC1)CC2 [MK-0736] | 3.2 nM | 63% | 92% | > 4000 nM | 2.4 nM | > 4000 nM
CCS(=O)(=O)CCC12CCC(c3nnc(-c4ccc(O)cc4Cl)n3C)(CC1)CC2 | 2.8 nM | 14% | 26% | > 4000 nM | 3 nM | > 4000 nM
CCS(=O)(=O)CCC12CCC(c3nnc(-c4ccccc4Br)n3C)(CC1)CC2 | 10 nM | 65% | 86% | > 4000 nM |  | > 4000 nM
CCS(=O)(=O)CCC12CCC(c3nnc(-c4ccccc4C)n3C)(CC1)CC2 |  | 30% | 86% | > 4000 nM |  | > 4000 nM
CCS(=O)(=O)CCC12CCC(c3nnc(-c4ccc(Cl)cc4)n3C)(CC1)CC2 | 2800 nM |  |  | > 4000 nM | > 4000 nM | > 4000 nM
